From ChEMBL document CHEMBL1155599, “Ancistrolikokines A-C: new 5,8'-coupled naphthylisoquinoline alkaloids from Ancistrocladus likoko” (J Nat Prod, 2000)
Values after ≈ are worked out from the molar mass of the structure shown.

How the values were obtained:
[1] = Cytotoxicity against rat L6 cells after 72 hrs; assay type: cell-based; details: read-out: MIC
[2] = test system: Plasmodium falciparum; assay: Antimalarial activity after 48 hrs against Plasmodium falciparum K1 infected human erythrocytes by [3H]hypoxanthine uptake; assay type: functional, organism-based
Method in brief: (§1)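 Modified [3H]hypoxanthine incorporation assay; infected human red blood cells exposed to serial drug dilutions for 48 h at 37 °C under reduced O2/elevated CO2, then [3H]hypoxanthine added and incubated a further 24 h; harvested on glass fiber filters, scintillation counted. IC50 from sigmoidal inhibition curve; duplicates, repeated at least once. NF54 is drug-sensitive, K1 is chloroquine/pyrimethamine-resistant.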

[3] = test system: Plasmodium falciparum; assay: Antimalarial activity after 48 hrs against Plasmodium falciparum NF54 infected human erythrocytes by [3H]hypoxanthine uptake; assay type: functional, organism-based; method in brief: as §1

IC50 [2] [µg/mL] | IC50 [3] [µg/mL] | SMILES | MCC at 72 h [1] [µg/mL]
0.072 (≈ 0.19 µM) | 0.024 (≈ 0.0632 µM) | COc1cc(C)cc2c(-c3c(O)cc(O)c4c3C[C@@H](C)N[C@@H]4C)ccc(O)c12 [KORUPENSAMINE A] | 100
0.14 (≈ 0.344 µM) | 0.191 (≈ 0.469 µM) | COc1cc(O)c2c(c1-c1ccc(O)c3c(OC)cc(C)cc13)C[C@@H](C)N(C)[C@@H]2C [ANCISTROLIKOKINE A] | 90
0.208 (≈ 0.529 µM) | 0.538 (≈ 1.37 µM) | COc1cc(O)c(-c2ccc(OC)c3c(O)cc(C)cc23)c2c1[C@H](C)N[C@H](C)C2 [ANCISTROLIKOKINE B] | 30
0.924 (≈ 2.27 µM) | 6.23 (≈ 15.3 µM) | COc1cc(O)c(-c2ccc(OC)c3c(O)cc(C)cc23)c2c1[C@@H](C)N(C)[C@H](C)C2 [ANCISTROLIKOKINE C] | 
